# The source made the active and inactive calls. The rule behind the calls is not given here.
# Columns and labels:
# [1] = tested on: Staphylococcus aureus; experiment: Antibacterial activity against Staphylococcus aureus SA1199B after 18 hrs by serial dilution method; assay type: functional, organism-based
# How it was run: (§1)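 Strains grown on nutrient agar for 24 h at 37 °C. Compounds dissolved in DMSO and diluted in Mueller–Hinton broth to a 512 μg/mL starting concentration, then serially diluted in MHB with 10 mg/L Mg2+ and 20 mg/L Ca2+. Final inoculum 5 × 10^5 cfu/mL; 18 h, 37 °C. MIC is the lowest concentration with no growth, confirmed by MTT colour change. DMSO at most 3.125% v/v; triplicate.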
# [2] = tested on: RAW264.7; experiment: Antiinflammatory activity in mouse RAW264.7 cells assessed as inhibition of LPS-induced nitric oxide production preincubated for 1 hr followed by LPS stimulation for 48 hrs by Griess assay; assay type: functional, cell-based
# How it was run: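 Macrophage line RAW 264.7 pretreated 1 h with a range of concentrations (vehicle Carbowax 400, 0.1% v/v final), then given 100 ng/mL LPS for 48 h. Supernatant nitrite read by Griess reaction at 540 nm using a nitrite standard curve. NO normalized to Carbowax-only cells (100%); IC50 is the concentration giving 50% inhibition; four replicates, mean ± SD.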
# [3] = tested on: Escherichia coli; experiment: Antibacterial activity against Escherichia coli NCTC 10418 after 18 hrs by serial dilution method; assay type: functional, organism-based; how it was run: as §1
# [4] = tested on: Staphylococcus aureus; experiment: Antibacterial activity against Staphylococcus aureus EMRSA-15 after 18 hrs by serial dilution method; assay type: functional, organism-based; how it was run: as §1
# [5] = tested on: RAW264.7; experiment: Cytotoxicity against mouse RAW264.7 cells assessed as cell growth inhibition after 48 hrs by MTT assay; assay type: cell-based; details: raw264.7, 48 h
# How it was run: (§2)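 RAW 264.7 cells seeded, cultured overnight, and the seeded cell number measured before treatment as control. Cells exposed to various concentrations for 48 h, then MTT at 0.5 mg/mL […]. Cells lysed in 2-propanol with 0.4% HCl; absorbance read at 610 nm. OD normalized to control; one-way ANOVA.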
# [6] = tested on: RAW264.7; experiment: Antiinflammatory activity in mouse RAW264.7 cells assessed as inhibition of LPS-induced nitric oxide production at 10 ug/ml preincubated for 1 hr followed by LPS stimulation for 48 hrs by Griess assay; assay type: functional, cell-based
# How it was run: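 RAW 264.7 mouse macrophages in DMEM with 10% heat-inactivated FBS at 37 °C, 5% CO2. Compounds fixed at 10 μg/mL in Carbowax 400 (0.1% v/v final), added 1 h before 100 ng/mL LPS for 48 h. Nitrite in the supernatant measured by Griess reaction (540 nm) against a sodium nitrite standard curve. Controls: 0.1% Carbowax only.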
# [7] = tested on: RAW264.7; experiment: Cytostatic activity against mouse RAW264.7 cells assessed as cell growth inhibition after 48 hrs by MTT assay; assay type: cell-based; details: raw264.7, 48 h; how it was run: as §2
# [8] = tested on: RAW264.7; experiment: Antiinflammatory activity in mouse RAW264.7 cells assessed as inhibition of LPS-induced nitric oxide production treated 1 hr before LPS challenge measured after 48 hrs by Griess reaction
IC50 [2] [µM],IC50 [8] [µM],SMILES,Activity [1],Activity [3],Activity [4],GI [5] [µM],inhibition [6],growth inhibition (GI) [7]
14.2,–,CCCCCCC1CC(=O)CCSS1 (configuration not stated),inactive,inactive,inactive,> 85,Active,Toxic
–,–,CCCCCCCCC(=O)CCSSCCC(=O)CCCCCCCC,inactive,inactive,inactive,–,–,–
3.8,–,CCCCCCCCC(=O)CCSSCCC(=O)CC(CCCCCC)SC (configuration not stated),inactive,inactive,inactive,> 45,Active,Toxic
–,–,CCCCCC/C=C/C(=O)CCSSCCC(=O)/C=C/CCCCCC,inactive,inactive,inactive,–,–,–
–,2.2,C=C([C@H]1CC[C@@](C)(O)[C@@H](Br)C1)[C@H]1[C@H](O)[C@@H]2[C@@H](CC[C@@]2(C)O)C1(C)C,–,–,–,–,–,–
–,–,CCCCCC/C=C/C(=O)CCSSCCC(=O)CCCCCCCC,inactive,inactive,inactive,–,–,–
–,–,CCCCCC/C=C/C(=O)CCSSCCC(=O)CC(CCCCCC)SC (configuration not stated),inactive,inactive,inactive,–,–,–

# From ChEMBL document CHEMBL3813653, “Disulfides with Anti-inflammatory Activity from the Brown Alga Dictyopteris membranacea” (J Nat Prod, 2016)
